The text below walks through data of ChEMBL document CHEMBL1909517, “Green synthesis and antimicrobial evaluation of some new trifluoromethyl-substituted hexahydropyrimidines by grinding” (2011).

As a reminder, the MIC is the lowest concentration that inhibits growth of the organism. Low readings indicate greater potency, high ones weaker potency.

Holding throughout (type): functional
Assay [1] deals with Escherichia coli. Briefly: Antimicrobial activity against Escherichia coli after 24 hrs by spectrophotometry. The method in brief: (§1)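 Broth MIC read turbidimetrically. Bacteria were pre-cultured 24 h at 37 °C in LB, then held at 4 °C. Compounds active in an agar-well pre-screen (20 mg/ml DMSO, 100 µl per well, 37 °C 24 h) went forward. Dilutions of 1, 5, 10, 15 and 20 mg/ml DMSO from stock were made up to 10 ml LB and inoculated with 10 µl suspension. Triplicate tubes, 37 °C for 24 h, spectrophotometric growth read-out.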

Assay [2] has as its system Bacillus thuringiensis. Briefly: Antimicrobial activity against Bacillus thuringiensis after 24 hrs by spectrophotometry. Summed up:
as §1

Assay [3] relates to Bacillus thuringiensis. Nature of the assay: Ratio of tetracycline MIC to compound MIC for Bacillus thuringiensis.
Assay [4] deals with Escherichia coli. Nature of the assay: Ratio of tetracycline MIC to compound MIC for Escherichia coli.

Converted amounts (≈) assume the structure as drawn. The source made the active and inactive calls. No cut-off for these calls is given here. A value given as a limit tells only on which side of the number the result lay.

For `CCOC(=O)C1C(c2ccc(Cl)cc2)N=C(S)NC1(O)C(F)(F)F` (stereo not given), the outcome in assay [1] and in assay [2] was inactive.

In the case of `CCOC(=O)C1C(c2ccccc2)NC(=S)NC1(O)C(F)(F)F` (stereo not given), the Ratio in assay [3] and in assay [4] was 6 in each case. Further, the MIC in assay [1] and in assay [2] was at least 15 mg/mL throughout.

With `CCOC(=O)C1C(c2ccc(F)cc2)NC(=S)NC1(O)C(F)(F)F` (stereo not given), the outcome in assay [1] and in assay [2] was inactive.

With `CCOC(=O)C1C(c2ccc(O)cc2)NC(=S)NC1(O)C(F)(F)F` (stereo not given), the Ratio in assay [3] and in assay [4] was 6 each time. Further, the MIC in assay [1] and in assay [2] was at least 20 mg/mL throughout.

As to `CCOC(=O)C1C(c2cccs2)NC(=O)NC1(O)C(F)(F)F` (stereo not given), the Ratio in assay [3] and in assay [4] was 6 each time. Moreover, the MIC in assay [1] and in assay [2] was at least 20 mg/mL in each case.

`CCOC(=O)C1C(c2ccc(C)cc2)NC(=S)NC1(O)C(F)(F)F` (stereo not given): the Ratio in assay [3] and in assay [4] was 6 each time. Further, the minimum inhibitory concentration (MIC) in assay [1] and in assay [2] was at least 20 mg/mL throughout.

Regarding `CCOC(=O)C1C(c2ccc(N(C)C)cc2)NC(=S)NC1(O)C(F)(F)F` (stereo not given), the Ratio in assay [3] and in assay [4] was 6 in each case. Also, the MIC in assay [1] and in assay [2] was at least 20 mg/mL each time.

In assay [2], `CN(C)[C@@H]1C(O)=C(C(N)=O)C(=O)[C@@]2(O)C(O)=C3C(=O)c4c(O)cccc4[C@@](C)(O)[C@H]3C[C@@H]12` [TETRACYCLINE] gave an MIC of 75 mg/mL (≈ 169 mM).

For `CCOC(=O)C1C(c2ccc([N+](=O)[O-])cc2)NC(=O)NC1(O)C(F)(F)F` (stereo not given), the result in assay [1] and in assay [2] was inactive.

Take `CCOC(=O)C1C(c2ccc(OC)cc2)NC(=S)NC1(O)C(F)(F)F` (stereo not given): the Ratio in assay [3] and in assay [4] was 6 in each case. In addition, the MIC in assay [1] and in assay [2] was at least 15 mg/mL in each case.

As to `CCOC(=O)C1C(c2ccc(C)cc2)NC(=O)NC1(O)C(F)(F)F` (stereo not given), the Ratio in assay [3] and in assay [4] was 6 throughout. The minimal inhibitory concentration (MIC) in assay [1] and in assay [2] was at least 20 mg/mL throughout.

Regarding `CCOC(=O)C1C(c2ccc(Cl)cc2)NC(=O)NC1(O)C(F)(F)F` (stereo not given), the Ratio in assay [3] and in assay [4] was 6 in each case. Further, the MIC in assay [1] and in assay [2] was at least 15 mg/mL in each case.

As for `CCOC(=O)C1C(c2ccccc2)NC(=O)NC1(O)C(F)(F)F` (stereo not given), the result in assay [1] and in assay [2] was inactive.

Take `CCOC(=O)C1C(c2ccc(O)cc2)NC(=O)NC1(O)C(F)(F)F` (stereo not given): the Ratio in assay [3] and in assay [4] was 6 each time. For the same compound, the MIC in assay [1] and in assay [2] was at least 20 mg/mL throughout.
